From ChEMBL document CHEMBL1157871, “Synthesis and preliminary evaluation of peptidomimetic inhibitors of human beta-secretase” (Eur J Med Chem, 2010) come the findings set out here.

For orientation: inhibition means the relative decrease from the control value, in per cent. As a reminder, the IC50 is the concentration that inhibits the measured activity by half.

In test [1] the target is T1, Beta-secretase 1 (Homo sapiens, UniProt P56817). In words: Inhibition of human recombinant BACE1 using fluorescent peptide substrate at 10 ug/ml after 5 mins. The method, boiled down: (§1)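 FRET assay using a peptide substrate carrying a fluorophore and quencher on either side of a β-secretase cleavage site. Recombinant human BACE-1 was diluted in 0.1 M sodium acetate (pH 4.0) and added to the samples, then shaken 5 min. Fluorogenic Peptide Substrate IV in the same buffer was added and shaken 5 min. Read-out: ex 320 nm/em 405 nm; activity taken as ΔF/min relative to standard.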

Test [2] deals with T1, Beta-secretase 1. In words: Inhibition of human recombinant BACE1 using fluorescent peptide substrate after 5 mins. The procedure, abridged: as §1

T1 sequence (P56817 whole entry): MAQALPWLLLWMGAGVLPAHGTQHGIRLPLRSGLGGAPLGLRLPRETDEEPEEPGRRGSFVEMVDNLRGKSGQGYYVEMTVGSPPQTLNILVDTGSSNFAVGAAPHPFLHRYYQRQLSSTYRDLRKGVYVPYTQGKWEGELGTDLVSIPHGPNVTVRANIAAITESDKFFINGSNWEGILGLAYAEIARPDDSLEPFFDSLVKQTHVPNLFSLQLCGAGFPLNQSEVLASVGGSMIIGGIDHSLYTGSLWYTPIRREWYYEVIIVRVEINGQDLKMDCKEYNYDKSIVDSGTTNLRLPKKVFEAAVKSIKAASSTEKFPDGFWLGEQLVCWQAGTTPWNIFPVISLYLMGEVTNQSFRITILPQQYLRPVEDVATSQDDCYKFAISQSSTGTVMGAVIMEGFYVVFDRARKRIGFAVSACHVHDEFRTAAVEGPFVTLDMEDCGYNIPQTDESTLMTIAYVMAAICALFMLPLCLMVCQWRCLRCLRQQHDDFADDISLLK

For `CC(C)CNC(=O)[C@H](C)C[C@H](O)[C@H](CC(C)C)NC(=O)[C@H](Cc1ccc([N+](=O)[O-])cc1)NC(=O)/C=C/c1ccccc1`, in test [1], the inhibition came to 37.2%.

Consider `COc1ccc(CC(=O)N[C@@H](CO)C(=O)N[C@@H](CC(C)C)[C@@H](O)C[C@@H](C)C(=O)NCc2ccccc2)cc1`, for which the inhibition in test [1] was found to be 25.1%.

As to `CC(C)CNC(=O)[C@H](C)C[C@H](O)[C@H](CC(C)C)NC(=O)[C@H](Cc1ccccc1)NC(=O)c1ccc2c(c1)OCO2`, in test [1], the inhibition amounted to 16.2%. Moreover, in test [2], the 50% inhibitory concentration (IC50) came to 8.07 µM.

Take `CC(C)CNC(=O)[C@H](C)C[C@H](O)[C@H](CC(C)C)NC(=O)[C@H](Cc1ccc([N+](=O)[O-])cc1)NC(=O)c1cccc2ccccc12`: in test [1], the inhibition was -4.43%.

As to `CC(C)CNC(=O)[C@H](C)C[C@H](O)[C@H](CC(C)C)NC(=O)[C@H](Cc1ccc([N+](=O)[O-])cc1)NC(=O)c1ccc([N+](=O)[O-])cc1`, in test [1], the inhibition came to 10.5%. Besides, in test [2], the 50% inhibitory concentration (IC50) was determined as 2.64 µM.

Consider `CC(C)CNC(=O)[C@H](C)C[C@H](O)[C@H](CC(C)C)NC(=O)[C@H](Cc1ccccc1)NC(=O)c1cc([N+](=O)[O-])cc([N+](=O)[O-])c1`, for which the inhibition in test [1] worked out at 0.91%.

For the compound `CC(C)CNC(=O)[C@H](C)C[C@H](O)[C@H](CC(C)C)NC(=O)[C@H](Cc1ccccc1)NC(=O)c1cccc(Cl)c1`, the inhibition in test [1] came out at 16.9%.

Turning to `CC(C)CNC(=O)[C@H](C)C[C@H](O)[C@@H](NC(=O)[C@H](Cc1ccc([N+](=O)[O-])cc1)NC(=O)OC(C)(C)C)C(C)C`, the inhibition in test [1] came out at 30.1%.

Turning to `CC(C)[C@H](NC(=O)[C@H](CO)NC(=O)OC(C)(C)C)[C@@H](O)C[C@@H](C)C(=O)NCc1ccccc1`, the inhibition in test [1] is 50.5%.

Consider `CC(C)CNC(=O)[C@H](C)C[C@H](O)[C@H](CC(C)C)NC(=O)[C@H](Cc1ccc([N+](=O)[O-])cc1)NC(=O)/C=C/c1ccc(C(F)(F)F)cc1`, for which the inhibition in test [1] turned out to be 0.13%. Moreover, the IC50 in test [2] came to 3.79 µM.

As for `CC(C)CNC(=O)[C@H](C)C[C@H](O)[C@H](CC(C)C)NC(=O)[C@H](Cc1ccccc1)NC(=O)c1ccccc1`, the inhibition in test [1] stood at 11.2%. Moreover, the half-inhibitory concentration (IC50) in test [2] was 6.93 µM.

Regarding `CC(C)[C@H](NC(=O)[C@H](Cc1ccccc1)NC(=O)OC(C)(C)C)[C@@H](O)C[C@@H](C)C(=O)NCc1ccccc1`, in test [1], the inhibition stood at 23%.

For the compound `CC(C)CNC(=O)[C@H](C)C[C@H](O)[C@H](CC(C)C)NC(=O)[C@H](Cc1ccc([N+](=O)[O-])cc1)NC(=O)c1ccc(Cl)cc1Cl`, the inhibition in test [1] amounted to 22.2%. Moreover, the IC50 in test [2] is 4.24 µM.

As for `CC[C@H](C)[C@H](NC(=O)OC(C)(C)C)C(=O)N[C@@H](Cc1ccccc1)C(=O)N[C@@H](CC(C)C)[C@@H](O)C[C@@H](C)C(=O)NCC(C)C`, the inhibition in test [1] was -0.71%.

As to `CC[C@H](C)[C@H](NC(=O)OC(C)(C)C)C(=O)N[C@@H](Cc1ccccc1)C(=O)N[C@@H](C(C)C)[C@@H](O)C[C@@H](C)C(=O)NCc1ccccc1`, the inhibition in test [1] is -2.46%.

On to `CC(C)CNC(=O)[C@H](C)C[C@H](O)[C@@H](NC(=O)[C@H](Cc1ccccc1)NC(=O)OC(C)(C)C)C(C)C`, for which, in test [1], the inhibition was 25.8%.

Take `CC(C)CNC(=O)[C@H](C)C[C@H](O)[C@H](CC(C)C)NC(=O)[C@H](Cc1ccccc1)NC(=O)c1ccc([N+](=O)[O-])cc1`: the inhibition in test [1] was 1.47%. In addition, in test [2], the concentration for half-maximal inhibition (IC50) came out at 15.7 µM.

For `CC(C)CNC(=O)[C@H](C)C[C@H](O)[C@H](CC(C)C)NC(=O)[C@H](Cc1ccc([N+](=O)[O-])cc1)NC(=O)c1cccc(Cl)c1`, in test [1], the inhibition stood at 25.7%.

For the compound `CC(C)C[C@H](NC(=O)[C@H](CO)NC(=O)/C=C/c1ccc(C(F)(F)F)cc1)[C@@H](O)C[C@@H](C)C(=O)NCc1ccccc1`, in test [1], the inhibition was 16.4%.

In the case of `CC(C)CNC(=O)[C@H](C)C[C@H](O)[C@H](CC(C)C)NC(=O)[C@H](Cc1ccc([N+](=O)[O-])cc1)NC(=O)c1ccc2c(c1)OCO2`, in test [1], the inhibition worked out at 40.3%.

Regarding `CC(C)C[C@H](NC(=O)OC(C)(C)C)C(=O)N[C@@H](Cc1ccccc1)C(=O)N[C@@H](CC(C)C)[C@@H](O)C[C@@H](C)C(=O)NCc1ccccc1`, the inhibition in test [1] was 0.91%.

Turning to `CC(C)CNC(=O)[C@H](C)C[C@H](O)[C@H](CC(C)C)NC(=O)[C@H](Cc1ccccc1)NC(=O)c1cccc2ccccc12`, the inhibition in test [1] is -0.1%. The IC50 in test [2] was found to be 4.67 µM.

Turning to `CC(C)CNC(=O)[C@H](C)C[C@H](O)[C@H](CC(C)C)NC(=O)[C@H](Cc1ccc([N+](=O)[O-])cc1)NC(=O)c1cc([N+](=O)[O-])cc([N+](=O)[O-])c1`, the inhibition in test [1] turned out to be 7.61%.

Take `COc1ccc(C(=O)N[C@@H](Cc2ccccc2)C(=O)N[C@@H](CC(C)C)[C@@H](O)C[C@@H](C)C(=O)NCC(C)C)cc1OC`: the inhibition in test [1] turned out to be 14.7%.

Regarding `COc1ccc(C(=O)N[C@@H](Cc2ccc([N+](=O)[O-])cc2)C(=O)N[C@@H](CC(C)C)[C@@H](O)C[C@@H](C)C(=O)NCC(C)C)cc1OC`, the inhibition in test [1] is 18.3%. The IC50 in test [2] worked out at 3.81 µM.

Turning to `CC(C)CNC(=O)[C@H](C)C[C@H](O)[C@H](CC(C)C)NC(=O)[C@H](Cc1ccccc1)NC(=O)[C@@H](NC(=O)OC(C)(C)C)C(C)C`, the inhibition in test [1] was -2.37%.

Take `CC(C)CNC(=O)[C@H](C)C[C@H](O)[C@H](CC(C)C)NC(=O)[C@H](Cc1ccccc1)NC(=O)/C=C/c1ccccc1`: in test [1], the inhibition worked out at 22.8%.

Regarding `CC(C)CNC(=O)[C@H](C)C[C@H](O)[C@H](CC(C)C)NC(=O)[C@H](Cc1ccccc1)NC(=O)[C@H](CC(C)C)NC(=O)OC(C)(C)C`, in test [1], the inhibition turned out to be 54.6%. For the same compound, the IC50 in test [2] was 2.31 µM.

`CC(C)CNC(=O)[C@H](C)C[C@H](O)[C@H](CC(C)C)NC(=O)[C@H](Cc1ccccc1)NC(=O)/C=C/c1ccc(C(F)(F)F)cc1`: in test [1], the inhibition worked out at 59.7%. Moreover, the IC50 in test [2] stood at 19.5 µM.

For `CC(C)CNC(=O)[C@H](C)C[C@H](O)[C@H](CC(C)C)NC(=O)[C@H](Cc1ccccc1)NC(=O)c1ccc(Cl)cc1Cl`, the inhibition in test [1] is 20.3%.

Take `CC(C)[C@H](NC(=O)OC(C)(C)C)C(=O)N[C@@H](Cc1ccccc1)C(=O)N[C@@H](C(C)C)[C@@H](O)C[C@@H](C)C(=O)NCc1ccccc1`: in test [1], the inhibition is -1.56%.
